ChEMBL document CHEMBL3580569, “N-Substituted Quinolinonyl Diketo Acid Derivatives as HIV Integrase Strand Transfer Inhibitors and Their Activity against RNase H Function of Reverse Transcriptase” (J Med Chem, 2015)

What was measured:
[1] = biological target: Human immunodeficiency virus type 1 reverse transcriptase (Human immunodeficiency virus 1, UniProt Q72547); test: Inhibition of RNase H function of HIV1 reverse transcriptase using DNA/RNA hybrid as substrate by fluorescence spectrometer analysis
[2] = Selectivity index, ratio of CC50 for human HeLa-CD4-LTR-beta-gal cells to EC50 for HIV-1 3B infected in human HeLa-CD4-LTR-beta-gal cells; assay type: toxicity; conditions: read-out: Ratio CC50/EC50
[3] = biological target: T1, Human immunodeficiency virus type 1 integrase (Human immunodeficiency virus 1, UniProt Q7ZJM1)
T1 sequence (Q7ZJM1 whole entry): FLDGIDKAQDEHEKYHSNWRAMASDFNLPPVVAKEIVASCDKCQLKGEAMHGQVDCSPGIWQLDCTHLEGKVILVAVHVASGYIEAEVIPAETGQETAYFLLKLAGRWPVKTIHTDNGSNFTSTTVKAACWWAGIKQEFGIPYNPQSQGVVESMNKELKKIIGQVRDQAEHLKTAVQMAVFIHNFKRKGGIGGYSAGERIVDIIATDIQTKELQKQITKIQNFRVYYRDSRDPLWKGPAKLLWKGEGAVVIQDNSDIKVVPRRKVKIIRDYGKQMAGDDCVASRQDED

HeLa = test: Cytotoxicity against human HeLa-CD4-LTR-beta-gal cells after 24 hrs by ATPlite reagent based luminescence analysis; assay type: cell-based
[4] = biological target: T1, Human immunodeficiency virus type 1 integrase; remark: listed apart in the source
[5] = tested on: Human immunodeficiency virus 1; test: Antiviral activity against HIV-1 3B infected in human HeLa-CD4-LTR-beta-gal cells assessed as inhibition of viral replication by SpectraMax GEMINI-XS plate reader analysis; assay type: functional, organism-based; conditions: Human immunodeficiency virus 1, 3B
In short: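 HeLa-CD4-LTR-β-gal cells kept in DMEM, 10% serum, 0.5 mg/mL G418; seeded 10000 cells/well the day before. Drug 3-fold serially diluted over six points on cells (top 50 μM), then fresh medium or concentrated HIV-1(IIIB) supernatant added.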

[6] = biological target: Human immunodeficiency virus type 1 reverse transcriptase (Human immunodeficiency virus 1) (UniProt Q72547); test: Inhibition of RNase H function of HIV1 reverse transcriptase using DNA/RNA hybrid as substrate at 10 uM by fluorescence spectrometer analysis
In short: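 RNase H activity of HIV-1 RT was measured with an RNA/DNA hybrid substrate at 250 nM final, with 150–800 ng RT, in 50 mM Tris-HCl pH 8.0, 60 mM KCl, 10 mM MgCl2 and 1% DMSO, against DMSO-only wells. Fluorescence (ex 485/em 520 nm) was read each minute over 10 min at 37 °C. Percent inhibition at 10 μM = 100(v0−vi)/v0 from initial rates, run in triplicate.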

COc1ccccc1Cn1cc(C(=O)/C=C(\O)C(=O)O)c(=O)c2ccccc21
IC50 [1]: 16.3 µM | selectivity ratio [2]: > 5.4 | IC50 [3]: > 4.1 µM | CC50 (HeLa): > 50 µM | IC50 [4]: 0.038 µM | EC50 [5]: 9.3 µM

O=C(O)/C(O)=C/C(=O)c1cn(Cc2ccc(Cl)cc2)c2ccccc2c1=O
IC50 [1]: > 50 µM | selectivity ratio [2]: > 57.5 | IC50 [3]: 22 µM | inhibition [6]: 56.2% | CC50 (HeLa): > 50 µM | IC50 [4]: 0.54 µM | EC50 [5]: 0.87 µM

O=C(O)/C(O)=C/C(=O)c1cn(Cc2ccccc2F)c2cc(Cl)ccc2c1=O
IC50 [1]: 22.6 µM | selectivity ratio [2]: > 2.9 | CC50 (HeLa): > 50 µM | EC50 [5]: 17 µM

O=C(O)/C(O)=C/C(=O)c1cn(Cc2ccccc2F)c2ccccc2c1=O
IC50 [1]: > 50 µM | selectivity ratio [2]: > 19.2 | IC50 [3]: 1.2 µM | inhibition [6]: 45.1% | CC50 (HeLa): > 50 µM | IC50 [4]: 0.016 µM | EC50 [5]: 2.6 µM

O=C(O)/C(O)=C/C(=O)c1cn(Cc2ccc(F)c(F)c2)c2ccccc2c1=O
IC50 [1]: > 50 µM | selectivity ratio [2]: > 3.1 | inhibition [6]: 44% | CC50 (HeLa): > 50 µM | IC50 [4]: 0.11 µM | EC50 [5]: 16.2 µM

CCOC(=O)/C(O)=C/C(=O)c1cn(Cc2c(Cl)cccc2Cl)c2ccccc2c1=O
IC50 [1]: > 50 µM | selectivity ratio [2]: > 1.7 | inhibition [6]: 55% | CC50 (HeLa): > 50 µM | IC50 [4]: 32 µM | EC50 [5]: 30.2 µM

O=C(O)/C(O)=C/C(=O)c1cn(Cc2ccc(F)cc2F)c2ccccc2c1=O
IC50 [1]: 35.9 µM | selectivity ratio [2]: > 3.6 | CC50 (HeLa): > 50 µM | IC50 [4]: 0.01 µM | EC50 [5]: 13.8 µM

O=C(O)/C(O)=C/C(=O)c1cn(Cc2c(F)cccc2F)c2ccccc2c1=O [RDS-1984]
IC50 [1]: 10.8 µM | selectivity ratio [2]: > 6.2 | IC50 [3]: 0.7 µM | CC50 (HeLa): > 50 µM | IC50 [4]: 0.019 µM | EC50 [5]: 8.1 µM

COc1ccc(Cn2cc(C(=O)/C=C(\O)C(=O)O)c(=O)c3ccccc32)cc1
IC50 [1]: > 50 µM | IC50 [3]: 28 µM | inhibition [6]: 45.8% | IC50 [4]: 0.51 µM | EC50 [5]: > 50 µM
